According to ChEMBL document CHEMBL4354865 (J Med Chem, 2020):

How the values were obtained:
[1] = Inhibition of CYP3A in rat liver microsomes assessed as reduction in aminopyrine N-demethylase activity preincubated for 3 mins followed by NADPH addition and measured after 15 mins by iodometric titration method; format: ADME
Procedure, shortened: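 IC50 derived by fitting concentration–response curves for inhibition of aminopyrine N-demethylase activity, with ketoconazole run as the reference CYP3A inhibitor.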

[2] = target: T1, Indoleamine 2,3-dioxygenase 1 (Homo sapiens, UniProt P14902); assay: Inhibition of IDO1 in IFNgamma-stimulated human A375 cells assessed as reduction in L-Kyn level measured after 48 hrs by HPLC analysis
Target sequence in this assay (P14902 whole entry): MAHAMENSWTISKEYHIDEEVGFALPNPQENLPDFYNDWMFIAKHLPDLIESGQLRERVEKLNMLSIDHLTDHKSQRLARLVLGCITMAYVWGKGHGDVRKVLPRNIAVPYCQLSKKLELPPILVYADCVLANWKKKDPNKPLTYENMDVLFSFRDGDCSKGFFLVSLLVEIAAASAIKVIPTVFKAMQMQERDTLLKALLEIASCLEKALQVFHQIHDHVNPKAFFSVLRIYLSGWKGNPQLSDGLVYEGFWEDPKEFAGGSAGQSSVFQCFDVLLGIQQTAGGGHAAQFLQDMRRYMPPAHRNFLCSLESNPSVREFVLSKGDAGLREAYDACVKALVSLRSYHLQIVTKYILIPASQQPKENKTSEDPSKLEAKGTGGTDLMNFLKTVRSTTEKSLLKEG

[3] = Cytotoxicity against human A375 cells assessed as cell viability at 1 uM measured after 48 hrs by MTT assay relative to control; format: cell-based, A-375; conditions: read-out: Activity
Procedure, shortened: (§1)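 A375 cells, unstimulated or stimulated with recombinant human IFN-γ, were left untreated or treated with 1 µM compound for 48 h. L-Kyn was measured by HPLC and cell viability was assessed.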

[4] = target: T1, Indoleamine 2,3-dioxygenase 1; assay: Inhibition of IDO1 in IFNgamma-stimulated human A375 cells assessed as reduction in L-Kyn level at 1 uM measured after 48 hrs by HPLC analysis relative to control; procedure, shortened: as §1
Target sequence in this assay (P14902 whole entry, looked up): as the sequence (P14902 whole entry) above

[5] = Inhibition of CYP450 in rat liver microsomes assessed as reduction in aminopyrine N-demethylase activity preincubated for 3 mins followed by NADPH addition and measured after 15 mins by iodometric titration method; format: ADME; conditions: rat, microsomes, 0.25 h
Procedure, shortened: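 CYP inhibition read by aminopyrine N-demethylase activity, with IC50 determined from concentration–response curves. Ketoconazole (CYP3A inhibitor) served as reference.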

[6] = Drug metabolism in CD-1 mouse liver microsomes assessed as benzimidazole oxidation at 50 uM measured after 1 hr by LC-HRMS analysis; format: ADME, Microsome
[7] = Drug metabolism in CD-1 mouse liver microsomes assessed as oxidative N-dealkylation at 50 uM measured after 1 hr by LC-HRMS analysis; format: ADME, Microsome
[8] = Metabolic stability in CD-1 mouse liver microsomes assessed as parent compound remaining at 50 uM measured after 1 hr in presence of NADPH generating system by UV-LC/MS analysis; format: ADME, Microsome; conditions: read-out: Stability
Procedure, shortened: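 Mouse liver microsomes activated with NADPH. Residual parent compound was measured after 1 h incubation.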

[9] = target: T1, Indoleamine 2,3-dioxygenase 1; assay: Inhibition of IDO1 in IFNgamma-stimulated human DAN-G cells assessed as reduction in L-Kyn level measured after 48 hrs by HPLC analysis; format: cell-based
Target sequence in this assay (P14902 whole entry): as above

[10] = target: T1, Indoleamine 2,3-dioxygenase 1; assay: Inhibition of IDO1 in IFNgamma-stimulated human MCF7 cells assessed as reduction in L-Kyn level measured after 48 hrs by HPLC analysis; format: cell-based
Target sequence in this assay (P14902 whole entry): as above

[11] = target: Tryptophan 2,3-dioxygenase (Mus musculus, UniProt P48776); assay: Inhibition of mouse TDO transfected in P815 cells assessed as reduction in L-Kyn level measured after 16 hrs by HPLC analysis; format: cell-based
Procedure, shortened: (§2)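 P815 mastocytoma cells stably expressing mouse IDO1 (P1.IDO1) or TDO (P1.TDO) were treated with serial dilutions for 16 h. L-Kyn secreted into the culture supernatant was quantified by HPLC, and an IC50 was determined in each line.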

[12] = target: Indoleamine 2,3-dioxygenase 1 (Mus musculus, UniProt P28776); assay: Inhibition of mouse IDO1 transfected in P815 cells assessed as reduction in L-Kyn level measured after 16 hrs by HPLC analysis; format: cell-based; procedure, shortened: as §2
[13] = Metabolic stability in CD-1 mouse liver microsomes assessed as parent compound remaining at 50 uM measured after 1 hr in presence of NADPH by UV-LC/MS analysis

Sequence of Tryptophan 2,3-dioxygenase (P48776 whole entry): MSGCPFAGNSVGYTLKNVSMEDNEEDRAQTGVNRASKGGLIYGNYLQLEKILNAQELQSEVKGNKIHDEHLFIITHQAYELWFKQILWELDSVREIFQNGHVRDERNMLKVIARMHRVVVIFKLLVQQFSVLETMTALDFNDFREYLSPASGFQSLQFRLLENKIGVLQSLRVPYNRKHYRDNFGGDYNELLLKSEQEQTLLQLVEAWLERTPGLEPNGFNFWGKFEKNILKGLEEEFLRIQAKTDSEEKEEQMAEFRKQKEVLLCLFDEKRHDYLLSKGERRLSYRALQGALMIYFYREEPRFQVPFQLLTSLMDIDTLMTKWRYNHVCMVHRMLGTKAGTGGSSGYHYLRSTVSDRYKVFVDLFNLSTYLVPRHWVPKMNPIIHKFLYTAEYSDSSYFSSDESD
Sequence of Indoleamine 2,3-dioxygenase 1 (Mus musculus, UniProt P28776) (P28776 whole entry): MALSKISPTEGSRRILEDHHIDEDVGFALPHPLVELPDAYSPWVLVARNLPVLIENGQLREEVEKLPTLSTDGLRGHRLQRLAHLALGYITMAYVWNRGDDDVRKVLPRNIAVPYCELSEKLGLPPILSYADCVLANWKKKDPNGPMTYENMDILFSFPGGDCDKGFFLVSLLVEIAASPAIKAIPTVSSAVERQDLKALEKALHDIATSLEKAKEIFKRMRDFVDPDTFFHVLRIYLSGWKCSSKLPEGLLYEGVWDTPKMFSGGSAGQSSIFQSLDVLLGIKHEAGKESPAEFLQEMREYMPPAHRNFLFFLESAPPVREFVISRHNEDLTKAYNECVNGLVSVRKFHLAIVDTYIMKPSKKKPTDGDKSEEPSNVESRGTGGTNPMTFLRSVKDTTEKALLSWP

Compound	IC50 [2]	inhibition [4]	viability at 48 h, 1 µM [3]	other results
CC(=O)N1CCN(c2ccc(OCC3COC(Cn4ccnc4)(c4ccc(Cl)cc4Cl)O3)cc2)CC1 (stereo not given) [KETOCONAZOLE]				IC50 [1]: 6.4 µM
N#Cc1ccc(C(=O)NCc2cccc(Cn3cnc4ccccc43)c2)c(F)c1		37%	99%	
Cc1cc(C(=O)NCc2cccc(Cn3cnc4ccccc43)c2)ccc1C#N		44%	94%	
O=C(NCc1cccc(Cn2cnc3ccccc32)c1)c1ccc[nH]1		72%	94%	
O=C(OCc1cccc(Cn2cnc3ccccc32)c1)c1cc(Br)c[nH]1		0%	100%	
O=C(NCc1cccc(Cn2cnc3ccccc32)c1)c1cc2cc(O)ccc2[nH]1	0.781 µM	71%	99%	
O=C(NCc1cccc(Cn2cnc3ccccc32)c1)c1ccco1		25%	100%	

More lines, main results first:

IC50 [2]	inhibition [4]	Compound	viability at 48 h, 1 µM [3]	other results
0.407 µM	83%	O=C(NCc1cccc(Cn2cnc3ccccc32)c1)c1nc2ccccc2[nH]1	100%	
	0%	CC(=O)NCC(=O)NCc1cccc(Cn2cnc3ccccc32)c1	100%	
	13%	O=C(CNC(=O)c1ccccc1)NCc1cccc(Cn2cnc3ccccc32)c1	99%	
0.09 µM	88%	N#Cc1ccc(C(=O)NCc2cccc(Cn3cnc4ccccc43)c2)cc1	100%	inhibition (INH) [5]: Not Active; Drug metabolism [6]: Metabolite_Detected; Drug metabolism [7]: Metabolite_Detected; remaining at 1 h, 50 µM [8]: 59%; IC50 [9]: 1.94 µM; IC50 [10]: 0.11 µM; IC50 [11]: 32.3 µM; IC50 [12]: 0.112 µM; remaining at 1 h, 50 µM [13]: 59%
0.413 µM	91%	O=C(NCc1cccc(Cn2cnc3ccccc32)c1)c1cc2ccccc2o1	100%	
0.961 µM	88%	O=C(NCc1cccc(Cn2cnc3ccccc32)c1)c1ccc(F)cc1	89%	
0.327 µM	88%	Cc1ccc(C(=O)NCc2cccc(Cn3cnc4ccccc43)c2)cc1	94%	
0.477 µM	99%	O=C(NCc1cccc(Cn2cnc3ccccc32)c1)c1ccc(Cl)cc1	96%	
